Results published in ChEMBL document CHEMBL4414562, “Discovery of the First in Vivo Active Inhibitors of the Soluble Epoxide Hydrolase Phosphatase Domain” (J Med Chem, 2019).
The source made the active and inactive calls. The rule behind the calls is not given here.

Experiments:
[1] = biological target: T1, Bifunctional epoxide hydrolase 2 (Homo sapiens, UniProt P34913); assay: Inhibition of hydrolase activity of full length human soluble epoxide hydrolase pre-incubated for 30 mins before PHOME substrate addition by fluorescence based assay
T1 sequence (P34913 whole entry): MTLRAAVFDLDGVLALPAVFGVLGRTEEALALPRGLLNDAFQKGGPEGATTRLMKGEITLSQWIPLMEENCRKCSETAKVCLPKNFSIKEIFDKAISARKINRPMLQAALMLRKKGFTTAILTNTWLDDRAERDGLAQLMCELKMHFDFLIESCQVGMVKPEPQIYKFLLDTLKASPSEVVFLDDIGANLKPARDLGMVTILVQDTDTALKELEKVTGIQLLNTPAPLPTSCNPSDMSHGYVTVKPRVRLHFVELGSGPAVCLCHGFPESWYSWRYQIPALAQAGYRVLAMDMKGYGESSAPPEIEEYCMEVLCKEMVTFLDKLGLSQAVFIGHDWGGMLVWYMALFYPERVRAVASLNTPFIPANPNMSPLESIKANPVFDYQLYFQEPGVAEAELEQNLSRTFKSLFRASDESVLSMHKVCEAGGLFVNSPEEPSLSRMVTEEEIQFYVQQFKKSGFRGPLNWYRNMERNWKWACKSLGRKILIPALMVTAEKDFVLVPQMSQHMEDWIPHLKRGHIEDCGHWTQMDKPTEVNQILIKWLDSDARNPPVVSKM
Summary of the method: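 Hydrolase assay with 0.1 μM full-length enzyme in Bis-Tris pH 7 containing 0.1 mg/mL BSA and 0.01% Triton X-100. Reaction started with PHOME (50 μM final). Triplicates.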

[2] = biological target: T1, Bifunctional epoxide hydrolase 2; assay: Inhibition of phosphatase activity of full length human soluble epoxide hydrolase pre-incubated for 30 mins before FDP substrate addition by fluorescence based assay
[3] = biological target: Prostaglandin G/H synthase 1 (Homo sapiens, UniProt P23219); assay: Inhibition of COX1 in A23187-stimulated human platelets assessed as reduction in TXA2 production
Summary of the method: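 Washed human platelets preincubated with increasing compound concentrations, then challenged with calcium ionophore A23187. TXB2 (stable TXA2 metabolite) in supernatant quantified by LC−MS/MS with TXB2-d4 internal standard.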

Rattus norvegicus [4] = assay: Inhibition of sEH-H in Sprague-Dawley rat assessed as effect on ratio of 12,13-EpOME to 12,13-DiHOME in plasma at 30 mg/kg, po after 8 hrs by LC-MS/MS analysis; format: functional, organism-based
Summary of the method: (§1)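 Male Sprague-Dawley rats given a single oral dose of 30 mg/kg or vehicle (n = 3 per group). Plasma collected 8 h later. Epoxy fatty acid/diol ratios and LPA/corresponding MAG ratios quantified by LC−MS/MS.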

[5] = biological target: T1, Bifunctional epoxide hydrolase 2; assay: Competitive inhibition of full length human soluble epoxide hydrolase pre-incubated for 30 mins before DiFMUP substrate addition by fluorescence based assay
Rattus norvegicus [6] = assay: Inhibition of sEH-P in Sprague-Dawley rat assessed as effect on ratio of sn1-20:4 LPA to corresponding monoacylglycerol species in plasma at 30 mg/kg, po after 8 hrs by LC-MS/MS analysis; format: functional, organism-based; summary of the method: as §1
Rattus norvegicus [7] = assay: Inhibition of sEH-P in Sprague-Dawley rat assessed as effect on ratio of sn1-18:2 LPA to corresponding monoacylglycerol species in plasma at 30 mg/kg, po after 8 hrs by LC-MS/MS analysis; format: functional, organism-based; summary of the method: as §1
Rattus norvegicus [8] = assay: Inhibition of sEH-H in Sprague-Dawley rat assessed as effect on ratio of 19,20-EpDPA […] in plasma at 30 mg/kg, po after 8 hrs by LC-MS/MS analysis; format: functional, organism-based; summary of the method: as §1
[9] = Half life in Sprague-Dawley rat at 30 mg/kg, po monitored over 8 hrs by LC-MS analysis; format: ADME, organism-based; conditions: in vivo
Summary of the method: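 Male Sprague-Dawley rats (n = 3) given a single oral dose of 30 mg/kg. Plasma compound concentration followed over 8 h. Cmax and half-life derived from the plasma concentration–time profile.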

Sequence of Prostaglandin G/H synthase 1 (P23219 whole entry): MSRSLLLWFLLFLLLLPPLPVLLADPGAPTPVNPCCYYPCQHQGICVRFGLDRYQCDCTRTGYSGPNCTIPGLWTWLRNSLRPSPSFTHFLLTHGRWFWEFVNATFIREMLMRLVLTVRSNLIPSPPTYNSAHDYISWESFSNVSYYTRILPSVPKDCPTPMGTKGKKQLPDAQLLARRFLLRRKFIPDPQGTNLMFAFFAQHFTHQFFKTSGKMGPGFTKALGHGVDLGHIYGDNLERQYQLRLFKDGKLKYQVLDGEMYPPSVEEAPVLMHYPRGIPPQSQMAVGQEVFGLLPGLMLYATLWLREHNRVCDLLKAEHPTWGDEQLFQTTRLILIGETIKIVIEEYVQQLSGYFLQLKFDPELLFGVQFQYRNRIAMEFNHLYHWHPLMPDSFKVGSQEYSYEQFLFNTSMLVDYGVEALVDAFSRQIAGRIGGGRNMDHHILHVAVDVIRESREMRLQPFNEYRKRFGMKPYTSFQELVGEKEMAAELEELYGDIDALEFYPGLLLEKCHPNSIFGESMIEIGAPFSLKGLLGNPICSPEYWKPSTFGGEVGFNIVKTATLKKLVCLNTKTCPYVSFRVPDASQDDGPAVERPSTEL

Row | IC50 [1] [µM] | IC50 [2] [µM] | IC50 [3] [µM] | Ki [5] [µM] | t1/2 [9] [h] | SMILES | inhibition (Rattus norvegicus [4]) | inhibition (Rattus norvegicus [6]) | inhibition (Rattus norvegicus [7]) | inhibition (Rattus norvegicus [8])
1 | > 300 | 70 | – | – | – | O=C(O)CCc1nc(-c2ccccc2)c(-c2ccccc2)o1 [OXAPROZIN] | – | – | – | –
2 | – | – | 1.2 | 4.8 | 7 | O=C(O)CCCc1nc(-c2ccc(Cl)c(Cl)c2)c(-c2ccccc2)o1 | inactive | Active | Active | inactive
